Assay [1] in a line: Selectivity for human sigma1 receptor over rat sigma2 receptor. The gist of the method:
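Selectivity ratio is the antilog of pKi(σ1) minus pKi(σ2). σ1 binding: Jurkat membranes with [3H](+)-pentazocine (8 nM). σ2 binding: rat cortex membranes with [3H]DTG (5 nM) plus 300 nM (+)-pentazocine. Both run 2 h at 22 °C in 5 mM Tris/HCl pH 7.4, nonspecific binding with 10 μM haloperidol.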

Assay [2] deals with Sigma non-opioid intracellular receptor 1 (Homo sapiens, UniProt Q99720). Briefly: Displacement of [3H](+)-pentazocine from sigma1 receptor in human Jurkat cell membrane. Format: cell membranes. A general note: In a radioligand displacement assay an active substance lowers the binding of a labelled ligand.
A short description of assay [3]: Displacement of [3H]DTG from sigma2 receptor in rat cerebral cortex cell membrane. Format: cell membranes. The gist of the method:
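Rat cerebral cortex membranes (100-200 μg protein) incubated with [3H]DTG (5 nM) and 300 nM (+)-pentazocine to mask σ1 sites, across a range of test concentrations, 2 h at 22 °C in 5 mM Tris/HCl pH 7.4. Nonspecific binding defined with 10 μM haloperidol. GF/B filtration, scintillation counting. Triplicates; Ki from two to three experiments.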

Assay [4] in a line: Antagonist activity at sigma2 receptor in guinea pig ileum longitudinal muscle assessed as inhibition of 5-HT-induced contractions. Format: functional, tissue-based. The settings on record: Cavia porcellus. The gist of the method:
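Longitudinal muscle/myenteric plexus ileum segments from male guinea pigs (300-400 g), 1 g tension, Tyrode's at 37 °C gassed with 95% O2/5% CO2, 1 μM ketanserin present throughout. After 90 min equilibration, three noncumulative 5-HT concentration-response curves; the second is run with test compound. 5-HT contact 1 min, 20 min washes between doses; peak isotonic contraction recorded.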

The subject of assay [5] is MCF7. Briefly: Growth inhibition of human MCF7 cells at 10 uM after 48 hrs by SRB assay. Format: functional, cell-based. The gist of the method:
(§1)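 MCF-7 or MCF-7/ADR cells seeded at 1 × 10⁴/well, dosed after 24 h with 10 μM compound for 48 h at 37 °C, 5% CO2. Fixed with cold TCA, stained with 0.4% SRB in 1% acetic acid, dye solubilized in 10 mM Tris, absorbance read at 520 nm. Percent inhibition given as mean ± SEM of three experiments.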
Background: The SRB assay estimates cell density from bound dye.

Assay [6] has as its system NCI/ADR-RES. Briefly: Growth inhibition of human MCF7/ADR cells highly expressing sigma1 receptor at 10 uM after 48 hrs by SRB assay. Format: functional, cell-based. The gist of the method: as §1
Assay [7] is described as follows: Growth inhibition of human MCF7/ADR cells highly expressing sigma1 receptor after 48 hrs by SRB assay. Format: functional. The conditions noted are these: NCI/ADR-RES. In outline:
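Cells seeded at 1 × 10⁴/well; after 24 h, compound (10 nM-10 μM) added in quadruplicate for 48 h at 37 °C, 5% CO2, with a time-zero plate read. TCA fixation, 0.4% SRB stain, absorbance at 520 nm. GI50 is the concentration halving net protein increase, interpolated from % growth versus log concentration; mean of triplicates.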

The nature of assay [8]: Cell cycle arrest in human MCF7/ADR cells highly expressing sigma1 receptor assessed as accumulation at G2/M phase at 10 uM after 48 hrs by propidium iodide staining based flow cytometry relative to control. Format: functional. The settings on record: NCI/ADR-RES. In outline:
(§2)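 MCF-7 or MCF-7/ADR cells (3 × 10⁵/mL) held 48 h at 37 °C, 5% CO2 with 10 μM compound. Fixed in cold 70% ethanol for 15 min on ice, then stained 40 min at 37 °C with PI (50 μg/mL) plus RNase A (0.1 mg/mL) and 0.05% Triton X-100. Flow cytometry over 10000 events; one of three experiments shown.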

Assay [9] in a line: Cell cycle arrest in human MCF7/ADR cells highly expressing sigma1 receptor assessed as accumulation at G0/G1 phase at 10 uM after 48 hrs by propidium iodide staining based flow cytometry relative to control. The conditions noted are these: NCI/ADR-RES. Format: functional. The gist of the method: as §2
(In flow cytometry, cells or beads pass a laser one at a time.)

A short description of assay [10]: Cell cycle arrest in human MCF7/ADR cells highly expressing sigma1 receptor assessed as accumulation at S phase at 10 uM after 48 hrs by propidium iodide staining based flow cytometry relative to control. Format: functional. The settings on record: NCI/ADR-RES. The gist of the method: as §2
Assay [11] deals with Mus musculus. Kind of assay: Analgesic effect in CD1 mouse at 1 mg/kg, sc by radiant heat tail flick test. Format: functional, organism-based. More on the design: dose 1 mg/kg. The gist of the method: (§3)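 Male CD-1 mice, 25-35 g. Radiant heat tail flick, IR source aimed at the lower third of the tail. Basal latency (2-3 s) is the mean of two trials 30 min apart. Drug 1 mg/kg sc or vehicle (DMSO 1%) given 30 min before morphine 5.0 mg/kg sc or saline. Read at 30, 60, 90 and 120 min after morphine; cutoff 12 s. Reported as %MPE, mean ± SEM, n=8; ANOVA with Student-Newman-Keuls.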

For assay [12], the system named is Mus musculus. Kind of assay: Increase in morphine-induced analgesia in CD1 mouse at 1 mg/kg, sc administered 30 mins before morphine challenge measured after 60 to 120 mins post morphine challenge by radiant heat tail flick test. Details: dose 1 mg/kg. Format: functional, organism-based. The gist of the method: as §3
Assay [13] deals with MCF7. Briefly: Cell cycle arrest in human MCF7 cells assessed as accumulation at S phase at 10 uM after 48 hrs by propidium iodide staining based flow cytometry relative to control. Format: functional. In outline:
as §2

The test system of assay [14] is MCF7. Kind of assay: Cell cycle arrest in human MCF7 cells assessed as accumulation at G0/G1 phase at 10 uM after 48 hrs by propidium iodide staining based flow cytometry relative to control. Format: functional. In outline: as §2
For assay [15], the system named is MCF7. Briefly: Cell cycle arrest in human MCF7 cells assessed as accumulation at G2/M phase at 10 uM after 48 hrs by propidium iodide staining based flow cytometry relative to control. Format: functional. The gist of the method: as §2
Assay [16] deals with NCI/ADR-RES. Briefly: Induction of apoptosis in human MCF7/ADR cells highly expressing sigma1 receptor at 10 uM after 48 hrs by Annexin V staining based flow cytometry relative to control. Format: functional. In outline: (§4)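 MCF-7 or MCF-7/ADR cells (3 × 10⁵/mL) exposed to 10 μM compound for 48 h at 37 °C, 5% CO2. Stained with Annexin V-FITC (1:40) for 10 min at room temperature in binding buffer (10 mM Hepes pH 7.4, 140 mM NaCl, 2.5 mM CaCl2), then read by FACS. Reported as % Annexin V+ cells, mean ± SEM of three experiments.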

In assay [17] the test system is MCF7. Kind of assay: Induction of apoptosis in human MCF7 cells at 10 uM after 48 hrs by Annexin V staining based flow cytometry relative to control. Format: functional. The gist of the method: as §4

Calls of active or inactive are those of the source. Where only a bound is given, the exact number is not on record here.

Chain of Sigma non-opioid intracellular receptor 1 (Q99720 whole entry): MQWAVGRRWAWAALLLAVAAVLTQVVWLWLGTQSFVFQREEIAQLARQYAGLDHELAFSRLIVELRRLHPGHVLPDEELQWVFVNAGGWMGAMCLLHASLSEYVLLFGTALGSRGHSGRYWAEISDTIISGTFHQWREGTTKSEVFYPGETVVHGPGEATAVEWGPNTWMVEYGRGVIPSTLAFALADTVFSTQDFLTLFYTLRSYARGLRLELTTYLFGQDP

In general, pKi refers to the negative decadic logarithm of the Ki, by convention in mol/L. With `c1ccc(CN2CCC3(CCc4ccccc4O3)CC2)cc1`, the Ki selectivity ratio (sigma2/sigma1) in assay [1] was found to be 36. Besides, the figures for the pKi in [2] (jurkat) and in assay [3] were 9.21 and 7.66, respectively.

Broadly, the IC50 is the concentration needed to halve the response being measured. Broadly, the Ki is the equilibrium dissociation constant of an inhibitor or competing ligand from its target. Read a high Ki as weaker binding. As for `c1ccc(CN2CCC3(CCc4ccccc4C3)CC2)cc1`, the IC50 in assay [4] was over 10 µM. The Ki selectivity ratio (sigma2/sigma1) in [1] was determined as 32. In assay [2], this compound showed a Ki of 0.437 nM. The compound further returned a pKi in [3] of 7.85.

Consider `c1ccc(CN2CCC3(CC2)OCc2ccccc2S3)cc1`, for which, in assay [4], the IC50 is over 10 µM. In the assay on MCF7 [5], the outcome was inactive. Moreover, the result in the assay on NCI/ADR-RES [6] was Active. The Ki selectivity ratio (sigma2/sigma1) in assay [1] was found to be 2510. In [2], the inhibitory constant (Ki) was 0.0891 nM. The pKi in assay [3] is listed as 6.65.

A word on the GI50: it is the concentration that inhibits growth by half. Lower therefore signals more potent growth inhibition. On to `O=C1CC2(CCN(Cc3ccccc3)CC2)Oc2ccccc21`, for which, in assay [4], the IC50 worked out at 7.2 µM. Further, in the assay with MCF7 [5], the result was inactive. Moreover, the outcome in the assay on NCI/ADR-RES [6] was Active. Also, the Ki selectivity ratio (sigma2/sigma1) in assay [1] amounted to 1440. In addition, the Ki in [2] was 0.209 nM. For the same compound, in assay [7], the GI50 stood at 10 µM. Also, in [3], the pKi came to 6.52.

In the case of `c1ccc(CN2CCC3(CC2)OCc2ccccc2O3)cc1`, the IC50 in assay [4] is 3.9 µM. Moreover, the result with MCF7 [5] was inactive. Moreover, in the assay on NCI/ADR-RES [6], the outcome was Active. In addition, the Ki selectivity ratio (sigma2/sigma1) in assay [1] was determined as 2340. In [2], this compound showed a Ki of 0.0977 nM. Besides, the pKi in assay [3] turned out to be 6.64.

For `O=C1CC(C2CCN(CCc3ccccc3)CC2)Oc2ccccc21` (racemic), the result in the assay on MCF7 [5] was inactive. Moreover, the result in the assay with NCI/ADR-RES [6] was Active. Also, the Ki selectivity ratio (sigma2/sigma1) in assay [1] turned out to be 76. In assay [3], this compound showed a pKi of 8.08.

For `O=C1CC(C2CCN(Cc3ccccc3)CC2)Oc2ccccc21` (racemic), the result in the assay on MCF7 [5] was inactive. Moreover, the Activity is 23.3% in assay [8], 62.7% in [9] and 14% in assay [10]. Besides, in the assay with NCI/ADR-RES [6], the result was Active. For the same compound, the Ki selectivity ratio (sigma2/sigma1) in assay [1] worked out at 2630. In assay [3], this compound returned a pKi of 6.76.

In the case of `c1ccc(CN2CCC(C3CCc4ccccc4S3)CC2)cc1` (racemic), the IC50 in assay [4] was 8.4 µM. The result with MCF7 [5] was inactive. In addition, the result with NCI/ADR-RES [6] was Active. Also, the Ki selectivity ratio (sigma2/sigma1) in assay [1] turned out to be 1000. Moreover, the Ki in assay [2] is 0.0575 nM. For the same compound, the pKi in assay [3] is 7.24.

Turning to `O=C1CC(C2CCN(Cc3ccccc3)CC2)Sc2ccccc21` (racemic), the outcome with MCF7 [5] and with Mus musculus [11] was inactive. Also, the values for the Activity in [8], in assay [9] and in assay [10] were 24.4%, 61.5% and 13.9%, respectively. The outcome in the assay with NCI/ADR-RES [6] and with Mus musculus [12] was Active. This compound yielded a pKi in assay [3] of 5.81.

The compound `O=C(CCCN1CCC(O)(c2ccc(Cl)cc2)CC1)c1ccc(F)cc1` [HALOPERIDOL] displayed a pKi in [3] of 6.95.

Consider `c1ccc(CN2CCC3(CCc4ccccc4S3)CC2)cc1` [SPIPETHIANE], for which the IC50 in assay [4] is 6.3 µM. In the assay on MCF7 [5], the outcome was inactive. Besides, the Activity stood at 10% in the assay with MCF7 [13]; 24.8% in assay [8]; 55.1% in [9]; 73% with MCF7 [14]; 17% in the assay with MCF7 [15]; 5.4% with NCI/ADR-RES [16]. Moreover, the Activity is 20.1% in assay [10] and 2.7% in the assay on MCF7 [17]. Besides, the result with NCI/ADR-RES [6] was Active. Moreover, in assay [1], the Ki selectivity ratio (sigma2/sigma1) turned out to be 676. In addition, in [2], the affinity, expressed as Ki, was 0.589 nM. Further, in assay [3], the pKi came out at 6.4.

The values above are taken from ChEMBL document CHEMBL1156820, “Novel highly potent and selective sigma 1 receptor antagonists related to spipethiane” (J Med Chem, 2010).
